The nature of series [1]: Distribution coefficient. As to conditions: [octanol]:[phosphate-buffered saline, pH 7.2], fluorescence, mean ± SD.
Series [2] relates to cisplatin-resistant KB CP.5 cells. Briefly: Cytotoxicity, CellTiter-Glo, monolayer. Type of series: cell-based, human. Summed up: (§1)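 Monolayers in DMEM (4.5 g/L glucose, L-glutamine, penicillin/streptomycin, 10% FBS) at 37 °C, 5% CO2. […] Cells at 1000/well grown 24 h, then given test compound (from DMF, DMSO or 3 mM saline stock) as 1:3 serial dilutions in DMEM, DMF at most 0.25% final. After 72 h, CellTiter-Glo luminescence read, in triplicate.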
For orientation: In ATP-based viability assays light output follows the ATP content of the culture.

For series [3], the system named is cisplatin-resistant KB CP20 cells. Briefly: Cytotoxicity, CellTiter-Glo, monolayer. Format: cell-based, human. Conditions: for IC50: read-out: IC50 KB CP20, 72 h; for resistance of CP20 cells: relative to parent KB-3-1 cells, monolayer (Table 1 data). Summed up:
as §1

Series [4] deals with CP20 cells relative to KB-3-1 cells. Description: Cellular accumulation by flow cytometry. As to conditions: 25 μM, 45 min, normalized to KB-3-1. Type of series: cell-based, human. Summed up: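 Cells trypsinised (200,000 per tube), washed twice and resuspended in IMDM with 5% FBS containing fluorescent test compound (final 25 μM), then held 45 min at 37 °C. Cells rewashed, resuspended in PBS and kept on ice. FL-1 fluorescence read by flow cytometry (488 nm laser, 10,000 events per sample), normalised to parental KB-3-1 cells.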

The subject of series [5] is KB-3-1 human cervical carcinoma cell line. Briefly: Cytotoxicity, CellTiter-Glo, monolayer. Type of series: cell-based. Summed up:
as §1

In series [6] the test system is phosphorylation of histone H2A.X in KB-3-1 cells. Description: H2AX immunohistochemical staining. As to conditions: 24 h treatment. Type of series: cell-based, human. Summed up: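 KB-3-1 cells (5 × 10^4 per chamber) grown 24 h, then exposed to Pt complexes (5–100 μM) for 24 h. Cells PBS-washed, fixed in 4% paraformaldehyde and blocked 1 h in PBS/5% normal horse serum/0.3% Triton X-100. Stained overnight at 4 °C with Alexa Fluor 647-conjugated anti-phospho-H2A.X (Ser139) rabbit mAb, counterstained with DAPI (2 μg/mL, 1 h), then imaged for γH2A.X foci by confocal microscopy.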

The conditions of series [7]: pH 7.2.
The test system of series [8] is KB-3-1 cells grown in Matrigel. Description: Cytotoxicity in three dimensional Matrigel culture, CellTiter-Glo. Format: cell-based, human. As to conditions: KB-3-1, Matrigel. Summed up:
(§2)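 Wells coated with 5 mg/mL Matrigel and gelled 30 min at 37 °C. Cells (1000/well) seeded over it in 2.5 mg/mL Matrigel and grown 1 day (single cells) or 4 days (spheroids). Test compound added as 1:3 serial dilutions in DMEM. Viability by CellTiter-Glo with 60 min lysis, run in triplicate.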

Series [9] concerns cisplatin-resistant cell lines. As to conditions: cited from earlier work.
Series [10] has as its system CP.5 cells grown in Matrigel. Description: Cytotoxicity in three dimensional Matrigel culture, CellTiter-Glo. As to conditions: for IC50: CP.5, Matrigel. Format: cell-based, human. In a few lines:
as §2

Setting [11] is: read-out: IC50 KB CP.5, solvent DMF, 72 h.
Setting [12] is: read-out: IC50 KB 3-1, solvent DMF, 72 h.
Where [13] appears, read: relative to parent KB-3-1 cells, monolayer (Table 1 data).
[14] abbreviates: read-out: IC50 3D 1 Day, grown 1 day (single-cell suspension).
Where [15] appears, read: read-out: IC50 3D 4 Day, grown 4 days (spheroids).
[16] abbreviates: read-out: IC50 2D, CP.5, 2D culture (Table 2).
The mark [17] stands for this setting: read-out: IC50 KB CP.5, solvent Saline, 72 h.
[18] abbreviates: read-out: IC50 2D, KB-3-1, 2D culture (Table 2).
The mark [19] stands for this setting: read-out: IC50 KB 3-1, solvent Saline, 72 h.

Like-named read-outs stand apart in the source and are kept apart here. Bounds are passed on as bounds.

For `CC1=CC(C)=[N+]2C1=Cc1ccc(CCC(=O)NCCNC(=O)OC(C)(C)C)n1[B-]2(F)F` [BODIPY-Boc, tert-Butyl (2-(3-(5,5-Difluoro-7,9-dimethyl-5H-4λ^4,5λ^4-dipyrrolo[1,2-c:2′,1′-f][1,3,2]diazaborinin-3-yl)propanamido)ethyl)carbamate], the LogD (usually the decadic logarithm of the distribution of all forms, ionised or not, between an organic phase and buffer at a given pH) in series [1] was 2.15 ± 0.023. The concentration for half-maximal inhibition (IC50) (commonly the concentration needed to halve the response being measured) in series [2] (setting [11]) was 86.9 ± 4.4 µM; in [3] (solvent DMF), 53.6 ± 2.9 µM; in [5] (setting [12]), 86.7 ± 0.8 µM. Also, in [4], the “reduction of accumulation in CP20 cells versus parent KB-3-1 cells” value was “unaffected”.

Take `CC1=CC(C)=[N+]2C1=Cc1ccc(CCC(=O)NCCNC(=O)C3C[NH][Pt]([Cl])([Cl])[NH]3)n1[B-]2(F)F` (stereo not drawn) [BODIPY-prop-Pt, [(2,3-Diamino-N-(2-(3-(5,5-difluoro-7,9-dimethyl-5H-4λ^4,5λ^4-dipyrrolo[1,2-c:2′,1′-f][1,3,2]diazaborinin-3-yl)propanamido)ethyl)propanamide)dichloroplatinum (II)]]: the 50% inhibitory concentration (IC50) in [2] (setting [11]) stood at 44.6 ± 2.7 µM; in [3] (solvent DMF), 192 ± 50.3 µM; in series [5] (setting [12]), 21.5 ± 5.8 µM. In addition, in [2] (setting [13]), the “resistance of CP.5 cells” value worked out at 2 fold. Besides, the “resistance of CP20 cells” value in series [3] came to 10 fold. Besides, in [6] (50 μM), the γH2A.X foci result is on record as “did so at 50 μM”. Besides, the LogD in [7] worked out at 0.66 ± 0.011.

On to `N.N.[Cl][Pt][Cl]` [Cisplatin, cis-[PtCl2(NH3)2]], for which the half-maximal inhibitory concentration (IC50) worked out at 4.5 ± 0.7 µM in [8] (setting [14]); 9.4 ± 0.7 µM in [8] (setting [15]); 21 ± 2.8 µM in [2] (setting [16]); 23.9 ± 5.3 µM in [2] (setting [11]); 25.1 ± 3.4 µM in series [2] (setting [17]); 125 ± 31.5 µM in series [3] (solvent DMF). The 50% inhibitory concentration (IC50) in series [3] (solvent Saline) is over 100 µM; in series [5] (setting [18]), 2.5 ± 0.1 µM; in series [5] (setting [12]), 1.8 ± 0.1 µM; in series [5] (setting [19]) it was 2.5 ± 0.2 µM; in series [10] (setting [14]), 22.9 ± 4.6 µM; in series [10] (setting [15]), 32.1 ± 6.9 µM. Also, the “resistance of CP.5 cells” value in series [2] (2D (Table 2 data), relative to KB-3-1) came out at 8.4 fold; in series [2] (setting [13]) it was 10 fold. Moreover, the “resistance of CP20 cells” value in [3] is 60 fold. Moreover, in series [6] (5 μM), the “γH2A.X foci / DNA damage response” value is “strong DNA damage response”. The “reduction in accumulation in cisplatin-resistant cells” value in series [9] is on record as 50–75%. Moreover, the “resistance of CP.5 spheroids” value in series [10] (3D 4 day, relative to KB-3-1) is on record as 3.4 fold.

Regarding `NCCN.[Cl][Pt][Cl]` [[PtCl2(en)]], the IC50 in series [8] (setting [14]) was 21.4 ± 1 µM; in series [8] (setting [15]), 150 µM; in [2] (setting [16]), 107 ± 10.9 µM; in [2] (setting [11]), 150 ± 11.8 µM; in series [2] (setting [17]), 94.9 ± 8.3 µM; in [3] (solvent DMF), over 500 µM. The 50% inhibitory concentration (IC50) in [3] (solvent Saline) is over 100 µM; in [5] (setting [18]), 4.1 ± 0.2 µM; in series [5] (setting [12]), 1 ± 0.6 µM; in [5] (setting [19]), 2.7 ± 1.9 µM; in series [10] (setting [14]), 298 ± 21.8 µM; in [10] (setting [15]), over 500 µM. In addition, the “resistance of CP.5 cells” value in series [2] (setting [13]) was found to be 40 fold. Besides, the “γH2A.X foci / DNA damage response” value in series [6] (25 μM) is recorded as “strong DNA damage response”.

Regarding “[Pt(O,O′-cdbca)(NH3)2] [[^14C]carboplatin]”, the “reduction in accumulation in cisplatin-resistant cells” value in series [9] is recorded as 50–75%.

Values taken from article PMC5035150 (Journal of biological inorganic chemistry : JBIC : a …, 2015).
